From PubChem BioAssay AID624467 (The Scripps Research Institute Molecular Screening Center, 2012)
Among all 360,000 compounds or so, about 3,600 (1%) were called active. What follows is part of a selection rich in actives, with near analogues and random picks from the rest. A number with no mark means an inactive call.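 How the source made its calls: active means activation above the mean activation of all test compounds in the run plus 3 SD (cut at about 38% in these data); inactive means the rest.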

These compounds were tested against Trace amine-associated receptor 1 (Homo sapiens) (UniProt Q96RJ0) (assay: human TAAR1 agonists, primary screen, Fluo-8 calcium fluorescence, CHO RD-HGA16 cells (AID 624467)). Details: CHO RD-HGA16 TAAR1, Fluo-8 calcium fluorescence; at 3 µM; active compounds read high; vehicle wells 0%, saturating PEA agonist 100%.
Outline: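 System: CHO-derived RD-HGA16 cells with stable Gα16 and human TAAR1 / Times: 17-24 h plating, Fluo-8 75 min 37 °C, 30 min RT / Technique: calcium-sensitive Fluo-8 signal, excitation 470-495, emission 515-575 nm / Measure: % activation relative to PEA EC100 response / Benchmarks: DMSO and PEA EC100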

Sequence of Trace amine-associated receptor 1 (Homo sapiens) (Q96RJ0 whole entry, looked up): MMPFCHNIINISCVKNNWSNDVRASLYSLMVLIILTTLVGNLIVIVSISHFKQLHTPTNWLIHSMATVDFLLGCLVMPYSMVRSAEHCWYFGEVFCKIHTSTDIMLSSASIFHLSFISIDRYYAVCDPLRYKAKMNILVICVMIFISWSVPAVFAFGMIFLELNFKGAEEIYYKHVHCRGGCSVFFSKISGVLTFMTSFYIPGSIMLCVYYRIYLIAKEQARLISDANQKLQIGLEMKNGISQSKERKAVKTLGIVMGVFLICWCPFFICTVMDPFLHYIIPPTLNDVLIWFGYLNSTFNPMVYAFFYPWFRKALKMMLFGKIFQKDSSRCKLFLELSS

| SMILES | activation |
| --- | --- |
| O=C(NN=Cc1ccco1)C(=O)Nc1ccc(Cl)c([N+](=O)[O-])c1 | 1.63% |
| COc1ccc(OC)c(C(C)NC(=S)Nc2ccc(S(=O)(=O)Nc3ncccn3)cc2)c1 (configuration not stated) | 1.66% |
| COc1ccc(N2C(=O)CC(Nc3ccc(F)cc3)C2=O)c([N+](=O)[O-])c1 (configuration not stated) | 2.14% |
| CCCCNC(=S)N/N=C1\CCCCc2ccccc21 | -2.14% |
| O=C(NNC(=S)NC(=O)c1cn(-c2ccccc2)nc1-c1ccccc1)c1ccncc1 | 118% (active) |
| O=C(COC(=O)c1cccc(Cl)c1)NC(=O)NCc1ccccc1 | 2.7% |
| CC1CN(S(=O)(=O)c2cccc(C(F)(F)F)c2)CN1C(=O)N1CCOCC1 (configuration not stated) | -1.03% |
| Cc1nc2ccccc2c(C)c1C(=O)c1ccc(F)cc1 | 12.1% |
| COc1ccc(C(=O)NNC(=S)NC(=O)c2ccccc2)cc1 | 130% (active) |
| O=Cc1c(NCCc2cccc(F)c2)c2ccccc2[nH]c1=O | 72.1% (active) |
| COc1ccc2c(c1)C(=O)CC(c1ccccc1)O2 (configuration not stated) | 5.95% |
| O=C(Nc1ccc(S(=O)(=O)Nc2ncccn2)cc1)C12CC3CC(CC(C3)C1)C2 | 0.17% |
| Nc1nonc1-n1nnc(C(=O)N/N=C/c2ccc(Cl)cc2)c1-c1ccc2c(c1)OCO2 | 133% (active) |
| Cc1ccccc1C(=O)N[C@H](C(=O)N1CCC[C@H]1C(=O)NCc1ccccc1)C(C)C | 1.24% |
| CS(=O)(=O)N(CC(=O)N1CCc2ccccc2C1)c1ccc(Br)cc1 | 2.37% |
| COc1ccc(CCNC(=O)COC(=O)Cc2ccccc2F)cc1 | 2.06% |
| CCOc1ccc(Br)cc1CSC(=N)N | 70.5% (active) |
| CCCCNS(=O)(=O)CCNCc1ccccc1OC | -1.08% |
| O=C(Cn1cnc2c(cnn2-c2ccc(F)cc2)c1=O)NCCc1ccccc1 | -0.7% |

| SMILES | activation |
| --- | --- |
| O=C(/C=C/[C@H]1O[C@@H](n2cnc3c(NC(=O)c4ccccc4)ncnc32)[C@H](O)[C@@H]1O)NCc1ccccc1 | 54.8% (active) |
| CCOC(=O)c1c(N)c(C#N)nn1-c1ccccc1C(=O)OC | 1.23% |
| CC(=O)c1ccc(S(=O)(=O)NCC2CCN(C(=O)C(=O)c3cccs3)CC2)cc1 | 6.58% |
| C/C(=N\NC(=O)CNC(=O)C(c1ccccc1)c1ccccc1)c1ccc(C)cc1 | -0.46% |
| Nc1cc(=O)n(Cc2ccccc2)c(=O)n1Cc1ccccc1 | 1.88% |
| C#CCN([C@@H](C)C(=O)OCC)S(=O)(=O)c1ccc(Br)cc1F | -2.1% |
| Cc1ccc(NS(=O)(=O)c2ccc3c(c2)oc(=O)n3C)c(C)c1 | 3.17% |
| O=C1NC[C@@H](c2ccccc2)OC(=O)[C@H](Cc2ccc(F)cc2)CC/C=C/C[C@H]1CC(=O)N(CCO)Cc1ccccc1 | 42.6% (active) |
| Cc1ccc(C)c(CN2CCC(CNC(=O)C3CCCN(c4ncnc5c4nc4n5CCCCC4)C3)CC2)c1 (configuration not stated) | -0.04% |
| Cc1ccsc1C(=O)NNC(=O)COc1ccc(Br)cc1 | 1.12% |
| O=C(CCNC(=O)Cn1ccc2ccccc2c1=O)NCCC1=CCCCC1 | 1.79% |
| CC(=O)Oc1ccc(Cn2c(C)c(C(=O)NCc3ccc(C#N)cc3)sc2=O)cc1 | 140% (active) |
| S=C(Nc1ccc(Br)cc1Cl)NC1CCN(Cc2ccccc2)CC1 | 18% |
| CC(C)(C)Nc1c(N)c(=O)oc2ccccc12 | 9.39% |
| O=C(C(=O)N1CCN(c2ccccc2)CC1)c1ccc2c(c1)OCO2 | -0.35% |
| Nc1ncnc2c1ncn2[C@@H]1O[C@H](C(=O)N[C@@H](CCc2ccccc2)C(=O)NCC(=O)N2CCOCC2)[C@@H](O)[C@H]1O | 0.02% |
| CN(C)c1ccc(/C=C2\NC(=S)N(Cc3ccccc3)C2=O)cc1 | 81.4% (active) |
| Clc1ccccc1Nc1nc(NCc2cccs2)nc2ccsc12 | 7.75% |
| O=C1CCCN2N=C(SCC(=O)Nc3ccc(Br)cc3)SC2=N1 | 46.4% (active) |

| SMILES | activation |
| --- | --- |
| O=C(CSc1nc(-c2ccco2)cc(C(F)(F)F)n1)NCc1cccs1 | 75.6% (active) |
| Cc1ccc(O)c(NC(=S)NC(=O)COc2ccc(Br)cc2)c1 | 108% (active) |
| COc1cccc(CC(=O)N2CCN(C(=O)C(=O)c3cccc(C(F)(F)F)c3)CC2)c1 | -0.34% |
| O=C(NNC(=O)c1cc(-c2ccccc2Cl)nc2ccccc12)c1csc(N2CCOCC2)n1 | 2.63% |
| COC(=O)C1=C(C)N(Cc2ccc(C(F)(F)F)cc2)C(=NCc2ccc(C(F)(F)F)cc2)NC1c1cccc(Cl)c1 (configuration not stated) | 16.8% |
| CCC(C)C(CO)NC(=O)/C=C/[C@H]1O[C@@H](n2cnc3c(NC(=O)c4ccccc4)ncnc32)[C@H](O)[C@@H]1O (some centres not stated) | 2.69% |
| C=CCNC(=O)/C=C/c1ccc(C(C)C)cc1 | -2.85% |
| NS(=O)(=O)c1ccc(CCNC(=O)NC2CCCCC2)cc1 | 1.51% |
| O=C1CC(C(F)(F)C(F)(F)C(F)(F)C(F)(F)F)=Nc2ccccc2N1 | -0.77% |
| COCCn1c(SC(C)C(=O)NC2CC2)nnc1-c1cccc(C)c1 (configuration not stated) | 3.19% |
| O=[N+]([O-])c1ccccc1OCCCCN1CCCCC1 | 7.82% |
| CC1(C(=O)OCC(=O)Nc2ncc(Cl)cc2Cl)CC1(Cl)Cl (configuration not stated) | -0.29% |
| CN1C(=O)C2CC(O)C(SC3CC4C(=O)N(C)C(=O)C4CC3O)CC2C1=O (configuration not stated) | -0.78% |
| O=C1CCN(CCc2ccccc2)CCN1CCOc1ccccc1 | 19.8% |
| CCCOCC(O)CC(CC)C(=O)NNC(=S)Nc1ccccc1 (configuration not stated) | 6.99% |
| CC(=O)C1=C(C)N(Cc2ccccc2)C(=S)NC1c1cccc(Br)c1 (configuration not stated) | -0.24% |
| Cn1nccc1NC(=O)CC(CC(=O)O)c1ccccc1 (configuration not stated) | 1.46% |
| O=S(=O)(c1ccc(Br)c2ccccc12)N1CCOCC1 | 3.96% |
| CC(C)S(=O)(=O)c1csc(NC(=O)Nc2ccc(Cl)cc2)c1Cl | 17.9% |
